Reference: ChEMBL document CHEMBL1154716, “Synthesis of some new S-triazine based chalcones and their derivatives as potent antimicrobial agents” (2010)
Converted amounts (≈) assume the structure as drawn. The source made the active and inactive calls. No cut-off for these calls is given here.

How the values were obtained:
Pseudomonas aeruginosa [1] = assay: Antimicrobial activity against Pseudomonas aeruginosa at 1 umol/disk after 24 hrs by disk diffusion assay; format: functional
Summary of the method: (§1)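 Disc diffusion on 4 mm filter discs. Bacteria are grown overnight in LB at 28 C, then adjusted in saline to 1.0 × 10^5 cfu/ml. The suspension is mixed into top agar over peptone agar plates. Plates are incubated 24 h at 28 C, and growth-inhibition zone diameter is measured. Streptomycin and ampicillin controls are applied from a 1 mg/ml stock. Tests are done in duplicate.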

Escherichia coli [2] = assay: Antimicrobial activity against Escherichia coli at 1 umol/spot after 18 hrs by TLC-bioautographic method; format: functional
Summary of the method: (§2)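 TLC bioautography. Samples are spotted on silica gel TLC plates, then sprayed with bacteria (1.0 × 10^5 cfu/ml) in tryptic soy broth. Plates are incubated 18 h at 37 C and sprayed with 3% aqueous p-iodonitrotetrazolium violet. After a further 3 h, growth is stopped with 70% EtOH. White zones on a pink background are scored as inhibition-zone diameter with standard errors.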

Pseudomonas aeruginosa [3] = assay: Antimicrobial activity against Pseudomonas aeruginosa after 24 hrs by microdilution technique; format: functional
Summary of the method: (§3)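 Broth microdilution in LB medium. Inoculum is 1.0 × 10^4 cfu per well, from a saline-adjusted suspension of 1.0 × 10^5 cfu/ml. Compounds are dissolved in DMSO. Incubated 24 h at 28 C. MIC is the lowest concentration with no visible growth under a binocular microscope. MBC is read by subculture into fresh broth for 72 h, with no growth taken as 99.5% kill. OD is read at 655 nm.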

Escherichia coli [4] = assay: Antimicrobial activity against Escherichia coli at 10 ug/disk after 24 hrs by disk diffusion assay; format: functional; settings: for zone of inhibition at 10 µg/disc: read-out: IZ; summary of the method: as §1
Enterobacter cloacae [5] = assay: Antimicrobial activity against Enterobacter cloacae after 24 hrs by microdilution technique; format: functional; summary of the method: as §3
Listeria monocytogenes [6] = assay: Antimicrobial activity against Listeria monocytogenes at 10 ug/disk after 24 hrs by disk diffusion assay; format: functional; summary of the method: as §1
Escherichia coli [7] = assay: Antimicrobial activity against Escherichia coli after 24 hrs by microdilution technique; format: functional; summary of the method: as §3
Bacillus cereus [8] = assay: Antimicrobial activity against Bacillus cereus at 1 umol/disk after 24 hrs by disk diffusion assay; format: functional; summary of the method: as §1
Micrococcus flavus [9] = assay: Antimicrobial activity against Micrococcus flavus at 1 umol/spot after 18 hrs by TLC-bioautographic method; format: functional; summary of the method: as §2
Pseudomonas aeruginosa [10] = assay: Antimicrobial activity against Pseudomonas aeruginosa at 10 ug/disk after 24 hrs by disk diffusion assay; format: functional; summary of the method: as §1
Bacillus cereus [11] = assay: Antimicrobial activity against Bacillus cereus at 10 ug/disk after 24 hrs by disk diffusion assay; format: functional; summary of the method: as §1
Staphylococcus aureus [12] = assay: Antimicrobial activity against Staphylococcus aureus at 1 umol/disk after 24 hrs by disk diffusion assay; format: functional; summary of the method: as §1
Staphylococcus aureus [13] = assay: Antimicrobial activity against Staphylococcus aureus after 24 hrs by microdilution technique; format: functional; summary of the method: as §3
Micrococcus flavus [14] = assay: Antimicrobial activity against Micrococcus flavus after 24 hrs by microdilution technique; format: functional; summary of the method: as §3
Salmonella typhimurium [15] = assay: Antimicrobial activity against Salmonella Typhimurium after 24 hrs by microdilution technique; format: functional, Salmonella enterica subsp. enterica serovar Typhimurium; settings: Salmonella enterica; summary of the method: as §3
Salmonella typhimurium [16] = assay: Antimicrobial activity against Salmonella Typhimurium at 1 umol/disk after 24 hrs by disk diffusion assay; format: functional, organism-based; settings: Salmonella enterica subsp. enterica serovar Typhimurium; summary of the method: as §1
Enterobacter cloacae [17] = assay: Antimicrobial activity against Enterobacter cloacae at 1 umol/spot after 18 hrs by TLC-bioautographic method; format: functional; summary of the method: as §2
Staphylococcus aureus [18] = assay: Antimicrobial activity against Staphylococcus aureus at 1 umol/spot after 18 hrs by TLC-bioautographic method; format: functional; summary of the method: as §2
Listeria monocytogenes [19] = assay: Antimicrobial activity against Listeria monocytogenes after 24 hrs by microdilution technique; format: functional; summary of the method: as §3
Micrococcus flavus [20] = assay: Antimicrobial activity against Micrococcus flavus at 10 ug/disk after 24 hrs by disk diffusion assay; format: functional; settings: for zone of inhibition at 10 µg/disc: read-out: IZ; summary of the method: as §1
Listeria monocytogenes [21] = assay: Antimicrobial activity against Listeria monocytogenes at 1 umol/spot after 18 hrs by TLC-bioautographic method; format: functional; summary of the method: as §2
Micrococcus flavus [22] = assay: Antimicrobial activity against Micrococcus flavus at 1 umol/disk after 24 hrs by disk diffusion assay; format: functional; summary of the method: as §1
Pseudomonas aeruginosa [23] = assay: Antimicrobial activity against Pseudomonas aeruginosa at 1 umol/spot after 18 hrs by TLC-bioautographic method; format: functional; summary of the method: as §2
Bacillus cereus [24] = assay: Antimicrobial activity against Bacillus cereus after 24 hrs by microdilution technique; format: functional; summary of the method: as §3
Staphylococcus aureus [25] = assay: Antimicrobial activity against Staphylococcus aureus at 10 ug/disk after 24 hrs by disk diffusion assay; format: functional; summary of the method: as §1
Salmonella typhimurium [26] = assay: Antimicrobial activity against Salmonella Typhimurium at 10 ug/disk after 24 hrs by disk diffusion assay; format: functional, organism-based; settings: Salmonella enterica subsp. enterica serovar Typhimurium; summary of the method: as §1
Enterobacter cloacae [27] = assay: Antimicrobial activity against Enterobacter cloacae at 1 umol/disk after 24 hrs by disk diffusion assay; format: functional; summary of the method: as §1
Salmonella typhimurium [28] = assay: Antimicrobial activity against Salmonella Typhimurium at 1 umol/spot after 18 hrs by TLC-bioautographic method; format: functional, Salmonella enterica subsp. enterica serovar Typhimurium; summary of the method: as §2
Escherichia coli [29] = assay: Antimicrobial activity against Escherichia coli at 1 umol/disk after 24 hrs by disk diffusion assay; format: functional; summary of the method: as §1
Bacillus cereus [30] = assay: Antimicrobial activity against Bacillus cereus at 1 umol/spot after 18 hrs by TLC-bioautographic method; format: functional; summary of the method: as §2
Enterobacter cloacae [31] = assay: Antimicrobial activity against Enterobacter cloacae at 10 ug/disk after 24 hrs by disk diffusion assay; format: functional; summary of the method: as §1
Listeria monocytogenes [32] = assay: Antimicrobial activity against Listeria monocytogenes at 1 umol/disk after 24 hrs by disk diffusion assay; format: functional; summary of the method: as §1

| SMILES | inhibition zone (IZ) (Escherichia coli [2]) | MBC (Pseudomonas aeruginosa [3]) [µM] | MIC (Pseudomonas aeruginosa [3]) [µM] | MBC (Enterobacter cloacae [5]) [µM] | MIC (Enterobacter cloacae [5]) [µM] | MBC (Escherichia coli [7]) [µM] | MIC (Escherichia coli [7]) [µM] | inhibition zone (IZ) (Micrococcus flavus [9]) | MBC (Staphylococcus aureus [13]) [µM] | MIC (Staphylococcus aureus [13]) [µM] | MBC (Micrococcus flavus [14]) [µM] | MIC (Micrococcus flavus [14]) [µM] | MBC (Salmonella typhimurium [15]) [µM] | MIC (Salmonella typhimurium [15]) [µM] | inhibition zone (IZ) (Salmonella typhimurium [16]) | inhibition zone (IZ) (Enterobacter cloacae [17]) [millimeter] | inhibition zone (IZ) (Staphylococcus aureus [18]) | MBC (Listeria monocytogenes [19]) [µM] | MIC (Listeria monocytogenes [19]) [µM] | inhibition zone (IZ) (Listeria monocytogenes [21]) [millimeter] | also measured |
| --- | --- | --- | --- | --- | --- | --- | --- | --- | --- | --- | --- | --- | --- | --- | --- | --- | --- | --- | --- | --- | --- |
| COc1ccccc1-c1cc(-c2ccc(Nc3nc(Nc4ccccc4)nc(Nc4ccccc4)n3)cc2)nc(N)c1C#N | inactive | 692 (≈ 400 µg/mL) | 346 (≈ 200 µg/mL) | 346 (≈ 200 µg/mL) | 173 (≈ 99.9 µg/mL) | 346 (≈ 200 µg/mL) | 173 (≈ 99.9 µg/mL) | 0.06 millimeter | 346 (≈ 200 µg/mL) | 173 (≈ 99.9 µg/mL) | 173 (≈ 99.9 µg/mL) | 86.5 (≈ 50 µg/mL) | 346 (≈ 200 µg/mL) | 173 (≈ 99.9 µg/mL) | inactive | 0.08 | inactive | 692 (≈ 400 µg/mL) | 346 (≈ 200 µg/mL) | 0.09 | inhibition zone (IZ) (Pseudomonas aeruginosa [1]): inactive; zone of inhibition at 10 µg/disc (Escherichia coli [4]): 7 mm; zone of inhibition at 10 µg/disc (Listeria monocytogenes [6]; read-out: IZ): 6 mm; inhibition zone (IZ) (Bacillus cereus [8]): inactive; inhibition zone (IZ) (Pseudomonas aeruginosa [10]): inactive; inhibition zone (IZ) (Bacillus cereus [11]): inactive; inhibition zone (IZ) (Staphylococcus aureus [12]): inactive; zone of inhibition at 10 µg/disc (Micrococcus flavus [20]): 10 mm; inhibition zone (IZ) (Micrococcus flavus [22]): 0.06 millimeter; inhibition zone (IZ) (Pseudomonas aeruginosa [23]): inactive; MBC (Bacillus cereus [24]): 173 µM (≈ 99.9 µg/mL); MIC (Bacillus cereus [24]): 86.5 µM (≈ 50 µg/mL); inhibition zone (IZ) (Staphylococcus aureus [25]): inactive; inhibition zone (IZ) (Salmonella typhimurium [26]): inactive; inhibition zone (IZ) (Enterobacter cloacae [27]): inactive; inhibition zone (IZ) (Salmonella typhimurium [28]): 0.07 millimeter; inhibition zone (IZ) (Escherichia coli [29]): 0.04 millimeter; inhibition zone (IZ) (Bacillus cereus [30]): inactive; inhibition zone (IZ) (Enterobacter cloacae [31]): inactive |
| CN[C@@H]1[C@H](O[C@H]2[C@H](O[C@H]3[C@H](O)[C@@H](O)[C@H](N=C(N)N)[C@@H](O)[C@@H]3N=C(N)N)O[C@@H](C)[C@]2(O)C=O)O[C@@H](CO)[C@H](O)[C@H]1O [STREPTOMYCIN] | 0.06 millimeter | 344 (≈ 200 µg/mL) | 172 (≈ 100 µg/mL) | 344 (≈ 200 µg/mL) | 172 (≈ 100 µg/mL) | 344 (≈ 200 µg/mL) | 172 (≈ 100 µg/mL) | 0.05 millimeter | 344 (≈ 200 µg/mL) | 172 (≈ 100 µg/mL) | 172 (≈ 100 µg/mL) | 86 (≈ 50 µg/mL) | 344 (≈ 200 µg/mL) | 172 (≈ 100 µg/mL) | inactive | 0.07 | 0.04 millimeter | 516 (≈ 300 µg/mL) | 258 (≈ 150 µg/mL) | 0.08 | inhibition zone (IZ) (Pseudomonas aeruginosa [1]): inactive; zone of inhibition at 10 µg/disc (Escherichia coli [4]): 10 mm; inhibition zone (IZ) (Listeria monocytogenes [6]): inactive; inhibition zone (IZ) (Listeria monocytogenes [32]): inactive; inhibition zone (IZ) (Pseudomonas aeruginosa [10]): inactive; zone of inhibition at 10 µg/disc (Bacillus cereus [11]; read-out: IZ): 18 mm; zone of inhibition at 10 µg/disc (Micrococcus flavus [20]): 20 mm; inhibition zone (IZ) (Micrococcus flavus [22]): 0.1 millimeter; inhibition zone (IZ) (Pseudomonas aeruginosa [23]): 0.08 millimeter; MBC (Bacillus cereus [24]): 86 µM (≈ 50 µg/mL); MIC (Bacillus cereus [24]): 43 µM (≈ 25 µg/mL); zone of inhibition at 10 µg/disc (Staphylococcus aureus [25]; read-out: IZ): 13 mm; inhibition zone (IZ) (Salmonella typhimurium [26]): inactive; inhibition zone (IZ) (Salmonella typhimurium [28]): 0.08 millimeter; inhibition zone (IZ) (Escherichia coli [29]): 0.06 millimeter; inhibition zone (IZ) (Bacillus cereus [30]): 0.08 millimeter; zone of inhibition at 10 µg/disc (Enterobacter cloacae [31]; read-out: IZ): 12 mm |
| COc1ccccc1/C=C/C(=O)c1ccc(Nc2nc(Nc3ccccc3)nc(Nc3ccccc3)n2)cc1 | inactive | 536 (≈ 276 µg/mL) | 268 (≈ 138 µg/mL) | 536 (≈ 276 µg/mL) | 268 (≈ 138 µg/mL) | 268 (≈ 138 µg/mL) | 134 (≈ 69 µg/mL) | inactive | 268 (≈ 138 µg/mL) | 134 (≈ 69 µg/mL) | 536 (≈ 276 µg/mL) | 268 (≈ 138 µg/mL) | 536 (≈ 276 µg/mL) | 268 (≈ 138 µg/mL) | inactive | 0.08 | 0.07 millimeter | 536 (≈ 276 µg/mL) | 268 (≈ 138 µg/mL) | 0.08 | inhibition zone (IZ) (Escherichia coli [4]): inactive; inhibition zone (IZ) (Listeria monocytogenes [6]): inactive; inhibition zone (IZ) (Bacillus cereus [8]): inactive; inhibition zone (IZ) (Listeria monocytogenes [32]): inactive; zone of inhibition at 10 µg/disc (Pseudomonas aeruginosa [10]; read-out: IZ): 6 mm; inhibition zone (IZ) (Bacillus cereus [11]): inactive; inhibition zone (IZ) (Staphylococcus aureus [12]): inactive; inhibition zone (IZ) (Micrococcus flavus [20]): inactive; inhibition zone (IZ) (Micrococcus flavus [22]): inactive; inhibition zone (IZ) (Pseudomonas aeruginosa [23]): inactive; MBC (Bacillus cereus [24]): 268 µM (≈ 138 µg/mL); MIC (Bacillus cereus [24]): 134 µM (≈ 69 µg/mL); inhibition zone (IZ) (Staphylococcus aureus [25]): inactive; inhibition zone (IZ) (Salmonella typhimurium [26]): inactive; inhibition zone (IZ) (Enterobacter cloacae [27]): inactive; inhibition zone (IZ) (Salmonella typhimurium [28]; Salmonella enterica subsp. enterica serovar Typhimurium): inactive; inhibition zone (IZ) (Escherichia coli [29]): inactive; inhibition zone (IZ) (Bacillus cereus [30]): 0.06 millimeter; inhibition zone (IZ) (Enterobacter cloacae [31]): inactive |
